From ChEMBL document CHEMBL1268957, “Indapamide-like benzenesulfonamides as inhibitors of carbonic anhydrases I, II, VII, and XIII” (Bioorg Med Chem, 2010)

Assays:
Carbonic anhydrase 2 [1] = target: T1, Carbonic anhydrase 2 (Homo sapiens, UniProt P00918); assay: Binding affinity to human recombinant carbonic anhydrase 2 by thermal shift assay
Carbonic anhydrase 7 [2] = target: T2, Carbonic anhydrase 7 (Homo sapiens, UniProt P43166); assay: Binding affinity to human recombinant carbonic anhydrase 7 by thermal shift assay
T2 sequence (P43166 whole entry): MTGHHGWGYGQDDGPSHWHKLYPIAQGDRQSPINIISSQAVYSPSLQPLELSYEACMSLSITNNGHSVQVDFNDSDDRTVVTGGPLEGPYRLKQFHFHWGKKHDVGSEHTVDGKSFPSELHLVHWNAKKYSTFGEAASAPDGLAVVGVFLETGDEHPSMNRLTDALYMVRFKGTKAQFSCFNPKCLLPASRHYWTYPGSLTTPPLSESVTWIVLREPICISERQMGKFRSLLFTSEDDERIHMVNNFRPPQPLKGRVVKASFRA

Carbonic anhydrase 1 [3] = target: T3, Carbonic anhydrase 1 (Homo sapiens, UniProt P00915); assay: Binding affinity to human recombinant carbonic anhydrase 1 by thermal shift assay
T3 sequence (P00915 whole entry): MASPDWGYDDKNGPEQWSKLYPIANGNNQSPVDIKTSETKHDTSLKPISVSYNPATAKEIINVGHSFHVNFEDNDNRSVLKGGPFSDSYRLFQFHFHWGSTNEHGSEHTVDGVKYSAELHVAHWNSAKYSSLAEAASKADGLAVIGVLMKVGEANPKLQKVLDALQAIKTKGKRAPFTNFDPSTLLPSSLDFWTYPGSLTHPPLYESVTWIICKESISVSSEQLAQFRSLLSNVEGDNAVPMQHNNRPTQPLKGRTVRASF

Carbonic anhydrase 13 [4] = target: T4, Carbonic anhydrase 13 (Homo sapiens, UniProt Q8N1Q1); assay: Binding affinity to human recombinant carbonic anhydrase 13 by thermal shift assay
T4 sequence (Q8N1Q1 whole entry): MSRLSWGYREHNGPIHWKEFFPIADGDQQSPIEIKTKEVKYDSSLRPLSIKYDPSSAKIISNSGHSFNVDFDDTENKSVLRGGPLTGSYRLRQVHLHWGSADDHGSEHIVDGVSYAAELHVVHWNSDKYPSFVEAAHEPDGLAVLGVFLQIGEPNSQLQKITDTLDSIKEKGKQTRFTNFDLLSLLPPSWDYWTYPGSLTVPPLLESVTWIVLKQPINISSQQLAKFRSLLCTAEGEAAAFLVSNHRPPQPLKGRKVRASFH

Carbonic anhydrase 1 [5] = target: T3, Carbonic anhydrase 1; assay: Binding affinity to human recombinant carbonic anhydrase 1 by isothermal titration calorimetry assay
In short: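 Isothermal titration calorimetry of ligand binding to recombinant hCA at 37 °C in phosphate buffer with 50 mM NaCl, pH 7.0, final DMSO 0.5–2%. Heats of injection integrated against molar ratio to give the dissociation constant.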

Carbonic anhydrase 13 [6] = target: T4, Carbonic anhydrase 13; assay: Binding affinity to human recombinant carbonic anhydrase 13 by isothermal titration calorimetry assay
Carbonic anhydrase 7 [7] = target: T2, Carbonic anhydrase 7; assay: Binding affinity to human recombinant carbonic anhydrase 7 by isothermal titration calorimetry assay
Carbonic anhydrase 2 [8] = target: T1, Carbonic anhydrase 2; assay: Binding affinity to human recombinant carbonic anhydrase 2 by isothermal titration calorimetry assay

Kd (Carbonic anhydrase 2 [1]) [nM]	Kd (Carbonic anhydrase 7 [2]) [nM]	Kd (Carbonic anhydrase 1 [3]) [nM]	Kd (Carbonic anhydrase 13 [4]) [nM]	Kd (Carbonic anhydrase 1 [5]) [nM]	Kd (Carbonic anhydrase 13 [6]) [nM]	Kd (Carbonic anhydrase 7 [7]) [nM]	Kd (Carbonic anhydrase 2 [8]) [nM]	Compound
400	–	–	–	–	–	–	–	CC(C)Cc1nc2ccccc2n1CC(=O)c1ccc(Cl)c(S(N)(=O)=O)c1
4200	10000	40000	12500	–	–	–	–	NS(=O)(=O)c1cc(C(=O)Cn2c(CN3CCOCC3)nc3ccccc32)ccc1Cl
20	100	3100	100	2200	300	1100	–	NS(=O)(=O)c1cc(C(=O)CSc2nc3cc4c(cc3[nH]2)OCCO4)ccc1Cl
–	100	1300	100	1400	200	–	–	NS(=O)(=O)c1cc(C(=O)CSc2nc3ccc(Br)cc3[nH]2)ccc1Cl
–	100	1300	100	–	–	–	–	NS(=O)(=O)c1cc(C(=O)CSc2nc3c(cnc4ccccc43)[nH]2)ccc1Cl
–	–	–	300	–	–	–	–	NS(=O)(=O)c1cc(C(=O)Cn2c(CO)nc3ccccc32)ccc1Cl
–	–	–	700	–	–	–	–	NS(=O)(=O)c1cc(C(=O)Cn2cnc3ccccc32)ccc1Cl
100	30	1000	200	1300	100	100	100	NS(=O)(=O)c1cc(C(=O)CSc2nc3ccccc3[nH]2)ccc1Cl
